Assay results: ChEMBL document CHEMBL1154400, “Pharmacokinetics of single- and multiple-dose oral clarithromycin in soft tissues determined by microdialysis” (Antimicrob Agents Chemother, 2007)

Columns and labels:
[1] = AUC (0 to 8 hrs) in human plasma at 500 mg, po, bid for 3 to 5 days; type: ADME, organism-based; parameters: dose 500 mg, time < 8 hr, route oral
Summary of the method: (§1)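 Oral clarithromycin 500 mg b.i.d. for 3-5 days, starting 12 h after a single 250 mg dose; last dose given supervised on the morning of day 2 after a baseline blood draw and a 2-h trough dialysate. Sampling as on day 1: microdialysis of muscle and adipose tissue plus venous plasma over 8 h, HPLC. Dialysate concentrations corrected for individual recovery.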

[2] = Tmax in human plasma unbound fraction at 500 mg, po, bid for 3 to 5 days; type: ADME, organism-based
Summary of the method: (§2)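 Free plasma concentrations obtained by applying each volunteer's measured protein binding to total plasma concentrations, measured by HPLC after the 250 mg single dose or the 500 mg b.i.d. steady-state dose, with sampling over 8 h.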

[3] = Tmax in fasting human interstitial-space fluid of skeletal muscle at 250 mg, po; type: ADME, organism-based, Muscle tissue
Summary of the method: (§3)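 Healthy male volunteers aged 25-37 y, fasting; single oral 250 mg tablet after 60-min probe equilibration. Microdialysis probes in skeletal muscle and subcutaneous adipose tissue, perfused with Ringer's at 1.5 µl/min; dialysate and antecubital venous blood sampled every 20 min to 4 h, then every 30 min to 8 h. HPLC assay. Interstitial concentration = 100 x Cdialysate/recovery.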

[4] = Terminal half life in human plasma at 500 mg, po, bid for 3 to 5 days; type: ADME, organism-based; details: read-out: beta t1/2 (converted); summary of the method: as §1
[5] = Cmax in human interstitial-space fluid of skeletal muscle at 500 mg, po, bid for 3 to 5 days; type: ADME, organism-based, Muscle tissue; parameters: dose 500 mg, route oral; summary of the method: as §1
Homo sapiens [6] = assay: Volume of distribution at steady state in human plasma at 500 mg, po, bid for 3 to 5 days; type: ADME, organism-based; details: in vivo
Summary of the method: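 Healthy male volunteers (n=7, 25–37 y) took clarithromycin 500 mg orally b.i.d. for 3–5 days, with the last dose supervised. Venous blood (lithium heparin) was sampled every 20 min over 0–4 h and every 30 min over 4–8 h, and plasma was assayed by HPLC. Vss = CL × MRT, with CL = dose × F/AUC0-∞ and F taken as 55%. AUCs were calculated by the linear trapezoidal rule.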

[7] = Tmax in fasting human plasma unbound fraction at 250 mg, po; type: ADME, organism-based; summary of the method: as §2
[8] = Cmax in fasting human plasma at 250 mg, po; type: ADME, organism-based; parameters: dose 250 mg, route oral; summary of the method: as §3
[9] = Total clearance in fasting human plasma at 250 mg, po; type: ADME, organism-based
Homo sapiens [10] = assay: Free AUC (0 to 24 hrs) in fasting human plasma at 250 mg, po; type: ADME, organism-based; details: in vivo
[11] = Terminal half life in human interstitial-space fluid of skeletal muscle at 500 mg, po, bid for 3 to 5 days; type: ADME, organism-based, Muscle tissue; details: read-out: beta t1/2 (converted); summary of the method: as §1
[12] = AUC (0 to 24 hrs) in fasting human interstitial-space fluid of subcutaneous adipose tissue at 250 mg, po; type: ADME, organism-based; summary of the method: as §3
[13] = Tmax in human interstitial-space fluid of skeletal muscle at 500 mg, po, bid for 3 to 5 days; type: ADME, organism-based, Muscle tissue; summary of the method: as §1
[14] = AUC (0 to 8 hrs) in fasting human plasma at 250 mg, po; type: ADME, organism-based; parameters: dose 250 mg, time < 8 hr, route oral; summary of the method: as §3
[15] = Tmax in human plasma at 500 mg, po, bid for 3 to 5 days; type: ADME, organism-based; summary of the method: as §1
[16] = AUC (0 to 24 hrs) in fasting human interstitial-space fluid of skeletal muscle at 250 mg, po; type: ADME, organism-based, Muscle tissue; parameters: time < 24 hr, dose 250 mg, route oral; summary of the method: as §3
Homo sapiens [17] = assay: Free AUC (0 to 8 hrs) in fasting human plasma at 250 mg, po; type: ADME, organism-based; details: in vivo; summary of the method: as §2
[18] = AUC (0 to 24 hrs) in fasting human plasma at 250 mg, po; type: ADME, organism-based; parameters: dose 250 mg, time < 24 hr, route oral; summary of the method: as §3
[19] = Cmax in human plasma at 500 mg, po, bid for 3 to 5 days; type: ADME, organism-based; parameters: dose 500 mg, route oral; summary of the method: as §1
[20] = Tmax in fasting human plasma at 250 mg, po; type: ADME, organism-based; summary of the method: as §3
[21] = AUC (0 to 24 hrs) in human interstitial-space fluid of skeletal muscle at 500 mg, po, bid for 3 to 5 days; type: ADME, organism-based, Muscle tissue; parameters: dose 500 mg, time < 24 hr, route oral; summary of the method: as §1
[22] = Ratio of AUC (0 to 24 hrs) in human interstitial-space fluid of subcutaneous adipose tissue to free AUC (0 to 24 hrs) in human plasma at 500 mg, po bid
[23] = AUC (0 to 8 hrs) in human interstitial-space fluid of subcutaneous adipose tissue at 500 mg, po, bid for 3 to 5 days; type: ADME, organism-based; summary of the method: as §1
[24] = Cmax in human interstitial-space fluid of subcutaneous adipose tissue at 500 mg, po, bid for 3 to 5 days; type: ADME, organism-based; summary of the method: as §1
[25] = AUC (0 to 8 hrs) in fasting human interstitial-space fluid of subcutaneous adipose tissue at 250 mg, po; type: ADME, organism-based; summary of the method: as §3
[26] = Protein binding in human plasma at 250 mg, po; type: ADME, organism-based; details: read-out: PPB (converted)
Summary of the method: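 Plasma ultrafiltration done for each volunteer on samples taken 80 and 180 min post-dose, after both the single dose and at steady state. 300 µl aliquots spun through 5,000-MW-cutoff regenerated-cellulose filters at 5,000 x g, 30 min, ambient temperature. Ultrafiltrate concentrations corrected for 5% mean membrane binding. Binding (%) = 100 - 100 x Cultrafiltrate corr/Cplasma total.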

Work on `CC[C@H]1OC(=O)[C@H](C)[C@@H](O[C@H]2C[C@@](C)(OC)[C@@H](O)[C@H](C)O2)[C@H](C)[C@@H](O[C@@H]2O[C@H](C)C[C@H](N(C)C)[C@H]2O)[C@](C)(OC)C[C@@H](C)C(=O)[C@H](C)[C@@H](O)[C@]1(C)O` [CLARITHROMYCIN] yielded an AUC at 8 h [1] of 10600 ng·h/mL, a Tmax [2] of 3.2 h and a Tmax [3] of 3 h. The half-life [4] was 3.7 h, the Cmax [5] was 230 ng/mL and the Vdss (Homo sapiens [6]) was 126.5 L. The Tmax [7] was 2.6 h, the Cmax [8] was 1090 ng/mL and the CL/F [9] was 620 mL/min. The fAUC (Homo sapiens [10]) was 1210 ng·h/mL, the half-life [11] was 3.8 h and the AUC(0-t) [12] was 350 ng·h/mL. For the same molecule, the Tmax [13] was 3.8 h, the AUC(0-t) at 8 h [14] was 3630 ng·h/mL and the Tmax [15] was 3.2 h. It also gave an AUC(0-t) at 24 h [16] of 480 ng·h/mL, a fAUC (Homo sapiens [17]) of 990 ng·h/mL and an AUC(0-t) at 24 h [18] of 4450 ng·h/mL. For the same molecule, the Cmax [19] was 2210 ng/mL, the Tmax [20] was 2.6 h and the AUC at 24 h [21] was 2420 ng·h/mL. It also gave a Kp uu [22] of 0.39, an AUC [23] of 840 ng·h/mL and a Cmax [24] of 230 ng/mL. For the same molecule, the AUC(0-t) [25] was 240 ng·h/mL and the fraction unbound [26] was 0.287.
